Our source for the Km values is publication PMC2784041 (Environmental Microbiology, 2009).

What all share (assay): spectrophotometric ring-cleavage assay, non-linear Michaelis-Menten fit
Assay [1] deals with EXDO-Dbt_s207. The format is biochemical. Particulars: read-out: Km (μM) ^b, partially purified enzyme.
Assay [2] relates to EXDO-D_s4. The format is biochemical, uncultured bacterium. Particulars: read-out: Km (μM) ^b; 50 mM K/Na-phosphate pH 8.0, air-saturated; partially purified enzyme. The method, boiled down: (§1)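 Enzyme came from E. coli EPI300-T1R fosmid clones grown at 37°C in LB with 0.01% L-arabinose and 25 μg ml−1 chloramphenicol, harvested in late exponential phase. Extracts were partially purified by anion exchange chromatography. Ring-cleavage product was followed spectrophotometrically in 50 mM air-saturated K/Na-phosphate pH 8.0 (catechol ε375, 3-methylcatechol ε388, 2,3-dihydroxybiphenyl ε434). Km was obtained from initial velocities over 1–100 μM substrate by non-linear Michaelis–Menten regression.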

Assay [3] concerns EXDO-K2_s3. The format is biochemical. Particulars: read-out: Km (μM) ^b; 50 mM K/Na-phosphate pH 8.0, air-saturated; partially purified enzyme. The method in brief:
as §1

The subject of assay [4] is EXDO-K2_s7. The format is biochemical. The note with it: read-out: Km (μM) ^b; 50 mM K/Na-phosphate pH 8.0, air-saturated; partially purified enzyme. The method, boiled down: as §1
The test system of assay [5] is EXDO-D_s45. The format is biochemical, uncultured bacterium. Particulars: read-out: Km (μM) ^b; 50 mM K/Na-phosphate pH 8.0, air-saturated; partially purified enzyme. The method in brief:
as §1

Assay [6] has as its system EXDO-K2_s162. In kind it is biochemical. The note with it: read-out: Km (μM) ^b; 50 mM K/Na-phosphate pH 8.0, air-saturated; partially purified enzyme. The method, boiled down: as §1
For assay [7], the system named is EXDO-K2_s129. The format is biochemical. The note with it: read-out: Km (μM) ^b; 50 mM K/Na-phosphate pH 8.0, air-saturated; partially purified enzyme. The method in brief: as §1
Assay [8] concerns EXDO-D_s151. The format is biochemical, uncultured bacterium. The note with it: read-out: Km (μM) ^b; 50 mM K/Na-phosphate pH 8.0, air-saturated; partially purified enzyme. The method in brief: as §1
The mark [9] stands for this setting: 50 mM K/Na-phosphate pH 8.0, air-saturated.

Structures are written as SMILES. Like-named read-outs stand apart in the source and are kept apart here.

The term Km denotes the concentration of substrate that gives half-maximal velocity. For the compound `Oc1cccc(-c2ccccc2)c1O` [2,3-dihydroxybiphenyl], the Km in assay [1] (setting [9]) is 4.2 ± 0.7 µM; in assay [2] it was 3.7 ± 0.6 µM; in assay [3] it was 2.1 ± 0.2 µM; in assay [4] it was 0.84 ± 0.08 µM; in assay [5], 0.61 ± 0.08 µM; in assay [6], 1 ± 0.1 µM. In addition, the Km in assay [7] is 2.1 ± 0.2 µM.
As for `Cc1cccc(O)c1O` [3-methylcatechol], the Km is 3.5 ± 1.5 µM in assay [8]; 13.6 ± 1.9 µM in assay [1] (setting [9]); 1.8 ± 0.3 µM in assay [2]; 4.5 ± 0.6 µM in assay [3]; 4.6 ± 0.4 µM in assay [4]; 0.27 ± 0.1 µM in assay [5]. The Km is 4.3 ± 0.7 µM in assay [6] and 9.3 ± 1.1 µM in assay [7].
Consider `Oc1ccccc1O` [catechol], for which the Km in assay [8] came to 1.1 ± 0.2 µM; in assay [1] (setting [9]), 35 ± 5 µM; in assay [2] it was 1.4 ± 0.2 µM; in assay [5], 0.27 ± 0.03 µM.
Turning to `Oc1ccc2ccccc2c1O` [1,2-dihydroxynaphthalene], in assay [1] (50 mM acetic acid/NaOH pH 5.5, air-saturated), the Km came to 11.6 ± 1.4 µM.
